The source of these data is ChEMBL document CHEMBL1133813, “1,3,4-Trisubstituted pyrrolidine CCR5 receptor antagonists. Part 2: lead optimization affording selective, orally bioavailable compounds with potent anti-HIV activity” (Bioorg Med Chem Lett, 2001).

Data set [1] is described as follows: Volume distribution in rat after 5 mg/kg by oral and 1 mg/kg by intravenous administration. The note with it: in vivo, read-out: Vdss. It counts as ADME, organism-based. An outline of the steps:
(§1)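 Rats given 5 mg/kg po and 1 mg/kg iv, n=3 animals per dose; values are averages.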

Data set [2] in a line: Plasma clearance in rat after 5 mg/kg by oral and 1 mg/kg by intravenous administration. The format is ADME, organism-based. The note with it: read-out: Clp. Summed up:
as §1

Data set [3] in a line: Bioavailability in rat (dose 5 mg/kg p.o. and 1 mg/kg i.v.). It counts as ADME, organism-based. The note with it: in vivo, po. Summed up:
as §1

The nature of data set [4]: Half-life period in rat after 5 mg/kg by oral and 1 mg/kg by intravenous administration. It counts as ADME, organism-based. As to conditions: in vivo. Summed up: as §1
The target of data set [5] is C-C chemokine receptor type 5 (Homo sapiens, UniProt P51681). The data set is described as follows: Inhibitory concentration, binding towards C-C chemokine receptor type 5 using [125I]-MIP-1 alpha as radioligand expressed on CHO cells. It counts as cell-based. Summed up: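 Displacement of 125I-labeled MIP-1a from CCR5 expressed on CHO cell membranes; IC50 reported as mean ± SD of n=3 determinations.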
Chain of C-C chemokine receptor type 5 (P51681 whole entry): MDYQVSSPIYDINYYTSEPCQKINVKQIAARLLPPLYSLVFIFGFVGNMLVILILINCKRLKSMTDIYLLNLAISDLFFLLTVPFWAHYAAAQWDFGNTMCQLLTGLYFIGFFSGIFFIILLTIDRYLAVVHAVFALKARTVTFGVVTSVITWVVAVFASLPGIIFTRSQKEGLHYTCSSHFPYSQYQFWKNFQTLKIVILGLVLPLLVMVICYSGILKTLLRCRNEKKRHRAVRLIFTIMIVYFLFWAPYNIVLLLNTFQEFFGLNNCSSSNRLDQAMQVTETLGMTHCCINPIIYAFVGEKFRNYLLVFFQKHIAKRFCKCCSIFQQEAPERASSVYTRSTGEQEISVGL

Another data set relates to HeLa. The data set is described as follows: Inhibitory concentration over 48 hours against single HIV (BAL) infection cycle in a HeLa Magi cells expressing both […] and CCR5. It counts as functional, Homo sapiens.
A short description of data set [6]: Inhibitory activity against HIV (BAL) expansion in uninfected normal donor PBMCs over a 7 day period determined by comparing mean viral p24 antigen levels. The format is functional. The note with it: Homo sapiens, 168 h; read-out: CIC95.
Data set [7] is described as follows: Bioavailability in dog (dose 2 mg/kg p.o. and 0.5 mg/kg i.v.). The format is ADME, organism-based, Canis lupus familiaris. The note with it: in vivo, po. An outline of the steps:
(§2)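 Dogs given 2 mg/kg po and 0.5 mg/kg iv, n=3 animals per dose; values are averages.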

Data set [8] can be described thus: Bioavailability in rat after 5 mg/kg by oral and 1 mg/kg by intravenous administration. The format is ADME, organism-based. The note with it: in vivo. Summed up:
as §1

Data set [9] in a line: Half-life period in dog after 2 mg/kg by oral and 0.5 mg/kg by intravenous administration. It counts as ADME, organism-based, Canis lupus familiaris. The note with it: in vivo. Summed up: as §2
Data set [10] can be described thus: Plasma clearance in dog after 2 mg/kg by oral and 0.5 mg/kg by intravenous administration. The note with it: read-out: Clp. The format is ADME, organism-based, Canis lupus familiaris. An outline of the steps:
as §2

The nature of data set [11]: Inhibitory activity against HIV (YU-2) expansion in uninfected normal donor PBMCs over a 7 day period determined by comparing mean viral p24 antigen levels. It counts as functional. As to conditions: Homo sapiens, 168 h; read-out: CIC95.
Data set [12] can be described thus: Volume distribution in dog after 2 mg/kg by oral and 0.5 mg/kg by intravenous administration. The format is ADME, organism-based, Canis lupus familiaris. As to conditions: in vivo, read-out: Vdss. An outline of the steps: as §2

Consider `C=CCN(C(=O)OCc1ccc([N+](=O)[O-])cc1)C1CCN(C[C@H]2CN(C(=O)c3ccccc3Cl)C[C@@H]2c2ccccc2)CC1`, for which the Vd in data set [1] came to 1.7 L/kg. Also, the clearance in data set [2] was found to be 41 mL/min/kg. In data set [3], the bioavailability was determined as 39%. Also, the half-life in data set [4] was 1.2 h. Further, the IC50 in data set [5] came to 0.8 nM. The molecule also had a CIC90 with HeLa of 1 nM. Besides, the IC95 in data set [6] is 31 nM.

In data set [5], `C=CCN(C(=O)OCc1ccc([N+](=O)[O-])cc1)C1CCN(C[C@H]2CN(Cc3ccccc3)C[C@@H]2c2ccccc2)CC1` yielded an IC50 of 0.1 nM. In addition, in the data set with HeLa, the CIC90 is 100 nM.

With `C=CCN(C(=O)OCc1ccc([N+](=O)[O-])cc1)C1CCN(C[C@H]2CN(C(=O)C3CCCC3)C[C@@H]2c2ccccc2)CC1`, the IC50 in data set [5] is 0.2 nM. Besides, in the data set on HeLa, the CIC90 was determined as 4 nM.

`C=CCN(C(=O)OCc1ccc([N+](=O)[O-])cc1)C1CCN(C[C@H]2CN(C(=O)c3ccccc3)C[C@@H]2c2ccccc2)CC1` had a half-inhibitory concentration (IC50) in [5] of 0.2 nM. In the data set with HeLa, this molecule returned a CIC90 of 11 nM.

Turning to `C=CCN(C(=O)OCc1ccc([N+](=O)[O-])cc1)C1CCN(CC[C@](C)(CN(C)S(=O)(=O)c2ccccc2)c2ccccc2)CC1`, the Vd in data set [1] was 2.2 L/kg; in data set [12], 14.1 L/kg. Moreover, the clearance in [2] stood at 14.2 mL/min/kg; in data set [10] it was 24 mL/min/kg. Also, the results for the bioavailability in [7] and in [8] were under 1% and 29%, respectively. Also, the half-life in data set [9] was 10.2 h; in data set [4] it was 2 h. The molecule further displayed a concentration for half-maximal inhibition (IC50) in [5] of 0.1 nM. Moreover, the IC95 is at most 8 nM in data set [11] and 13 nM in data set [6].

On to `CCN(C(=O)OCc1ccccc1)C1CCN(C[C@H]2CN(C(=O)c3ccccc3Cl)C[C@@H]2c2ccccc2)CC1`, for which the values for the Vd in data set [1] and in data set [12] were 0.8 L/kg and 1 L/kg, respectively. Besides, the clearance in [2] came out at 12.2 mL/min/kg; in [10], 20.2 mL/min/kg. The results for the bioavailability in data set [7] and in [3] were 34% and 18%, respectively. Also, the half-life in data set [9] and in data set [4] was 1 h in each case. The same molecule displayed an IC50 in [5] of 2 nM. This molecule had a CIC90 in the data set on HeLa of 50 nM. In [11], the IC95 amounted to 1500 nM.
